The text below walks through data of ChEMBL document CHEMBL4312006, “A novel chalcone derivative as Nrf2 activator attenuates learning and memory impairment in a scopolamine-induced mouse model” (Eur J Med Chem, 2020).

For one assay, the target named is Keap1/Nrf2 (Homo sapiens, UniProt Q14145+Q16236). Put plainly: Activation of NRF2 in human U2OS cells co-expressing Keap1 (unknown origin) assessed as induction of NRF2 translocation to nucleus incubated for 6 hrs by beta-galactosidase based chemiluminescent assay. Format: cell-based. The method in brief:
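PathHunter U2OS cells engineered to co-express enzyme donor-tagged NRF2 and nuclear-localized enzyme acceptor; Nrf2 nuclear translocation reconstitutes β-galactosidase. Cells in 96-well plates exposed to a range of compound concentrations for 6 h at room temperature (20–23 °C), then 1 h with detection reagent in the dark; chemiluminescence (RLU) read. EC50 from concentration-response curve, mean ± SEM, triplicate.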

For assay [1], the target named is T1, Nuclear factor erythroid 2-related factor 2 (Mus musculus) (UniProt Q60795).
T1 sequence (whole entry): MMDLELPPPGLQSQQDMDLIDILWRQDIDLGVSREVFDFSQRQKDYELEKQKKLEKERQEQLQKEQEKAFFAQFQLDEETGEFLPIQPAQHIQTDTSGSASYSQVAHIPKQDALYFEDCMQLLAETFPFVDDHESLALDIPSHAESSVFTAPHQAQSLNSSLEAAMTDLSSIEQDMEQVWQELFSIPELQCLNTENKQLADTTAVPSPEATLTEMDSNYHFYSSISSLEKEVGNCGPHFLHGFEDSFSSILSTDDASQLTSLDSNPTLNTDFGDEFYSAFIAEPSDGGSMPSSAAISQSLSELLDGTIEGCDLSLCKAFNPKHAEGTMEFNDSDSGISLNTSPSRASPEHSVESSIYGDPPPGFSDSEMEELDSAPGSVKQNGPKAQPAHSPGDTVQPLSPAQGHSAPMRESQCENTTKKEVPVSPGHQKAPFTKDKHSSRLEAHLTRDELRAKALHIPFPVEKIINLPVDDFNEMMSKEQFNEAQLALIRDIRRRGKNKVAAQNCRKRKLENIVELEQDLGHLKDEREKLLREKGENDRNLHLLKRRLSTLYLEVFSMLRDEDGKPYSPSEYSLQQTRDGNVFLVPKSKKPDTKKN
Kind of assay: Activation of NRF2 in mouse BV2 cells assessed as upregulation of HO1 at 20 uM by ELISA relative to control. The assay is classed as cell-based.

The structures appear in SMILES notation. Structures can show the parent of a compound that is named as a salt.

Keap1/Nrf2, sequence (Q16236 whole entry): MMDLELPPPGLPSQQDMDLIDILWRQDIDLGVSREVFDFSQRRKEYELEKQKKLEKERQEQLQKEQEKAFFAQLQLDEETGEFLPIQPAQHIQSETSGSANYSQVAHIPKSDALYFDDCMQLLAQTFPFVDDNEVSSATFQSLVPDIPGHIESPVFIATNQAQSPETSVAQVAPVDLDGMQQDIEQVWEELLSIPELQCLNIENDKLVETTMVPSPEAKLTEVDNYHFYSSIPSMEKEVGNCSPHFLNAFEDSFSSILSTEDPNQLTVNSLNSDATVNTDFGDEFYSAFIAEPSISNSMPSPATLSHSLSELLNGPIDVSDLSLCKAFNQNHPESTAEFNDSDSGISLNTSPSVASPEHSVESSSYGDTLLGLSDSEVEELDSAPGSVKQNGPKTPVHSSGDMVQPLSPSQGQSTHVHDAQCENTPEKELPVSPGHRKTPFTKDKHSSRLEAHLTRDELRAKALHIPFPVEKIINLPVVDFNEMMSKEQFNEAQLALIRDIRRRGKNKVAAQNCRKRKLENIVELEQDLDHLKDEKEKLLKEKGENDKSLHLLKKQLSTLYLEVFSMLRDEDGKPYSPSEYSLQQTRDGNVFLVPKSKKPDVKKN
Keap1/Nrf2, sequence (Q14145 whole entry): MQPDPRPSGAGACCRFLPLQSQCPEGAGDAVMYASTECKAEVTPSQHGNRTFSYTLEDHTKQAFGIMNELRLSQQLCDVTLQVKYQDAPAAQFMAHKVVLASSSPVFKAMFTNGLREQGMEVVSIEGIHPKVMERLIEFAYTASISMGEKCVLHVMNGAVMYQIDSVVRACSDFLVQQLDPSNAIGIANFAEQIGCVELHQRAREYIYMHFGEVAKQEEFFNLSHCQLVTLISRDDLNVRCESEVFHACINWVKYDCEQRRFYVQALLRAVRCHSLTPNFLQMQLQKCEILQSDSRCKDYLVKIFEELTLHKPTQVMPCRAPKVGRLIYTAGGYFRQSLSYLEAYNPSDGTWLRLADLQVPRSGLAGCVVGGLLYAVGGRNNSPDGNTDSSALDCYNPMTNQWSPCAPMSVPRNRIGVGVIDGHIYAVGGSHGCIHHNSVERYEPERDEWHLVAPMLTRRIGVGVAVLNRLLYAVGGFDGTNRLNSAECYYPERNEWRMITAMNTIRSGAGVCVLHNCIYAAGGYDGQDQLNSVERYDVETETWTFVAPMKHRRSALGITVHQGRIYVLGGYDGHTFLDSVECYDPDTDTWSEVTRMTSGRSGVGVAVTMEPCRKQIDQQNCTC

For the compound `CN1CCN(C(=O)COc2ccc(C(=O)/C=C/c3ccccc3)cc2)CC1`, at Keap1/Nrf2, the concentration giving a half-maximal response (EC50) was found to be 1800 nM.
Regarding `O=C(/C=C/c1ccccc1C(F)(F)F)c1ccc(OCCCN2CCCC2)cc1`, the EC50 on Keap1/Nrf2 was > 1000 nM.
On to `CN(C)C(=O)COc1ccc(C(=O)/C=C/c2ccncc2)cc1`, for which the EC50 at Keap1/Nrf2 was determined as 1360 nM.
Regarding `O=C(/C=C/c1ccccc1C(F)(F)F)c1cccc(OCCCN2CCOCC2)c1`, the EC50 at Keap1/Nrf2 worked out at 2300 nM.
`CN1CCN(C(=O)COc2ccc(C(=O)/C=C/c3ccccc3Cl)cc2)CC1`: the EC50 at Keap1/Nrf2 turned out to be 970 nM.
Take `COc1ccccc1/C=C/C(=O)c1ccc(OCC(=O)N(C)C)cc1`: the EC50 at Keap1/Nrf2 came to 1460 nM.
On the same count and under the same terms, the figure for `O=C(/C=C/c1ccccc1Cl)c1ccc(OCCCN2CCOCC2)cc1` is 2420 nM.
The same measure, in the same setting: the figure for `CN1CCN(C(=O)COc2ccc(C(=O)/C=C/c3ccccc3F)cc2)CC1` is 1540 nM.
For `COc1ccccc1/C=C/C(=O)c1ccc(OCCCN2CCOCC2)cc1`, the Activity in assay [1] came out at 345%. At Keap1/Nrf2, the EC50 turned out to be 1630 nM.
`COc1ccccc1/C=C/C(=O)c1ccccc1OCCCN1CCOCC1`: in assay [1], the Activity stood at 146%. On Keap1/Nrf2, the EC50 worked out at 5520 nM.
In the same order, the values of `COc1ccccc1/C=C/C(=O)c1cccc(OCCCN2CCOCC2)c1` are < 200% and 1720 nM.
For the compound `O=C(/C=C/c1cccnc1)c1ccc(OCCCN2CCOCC2)cc1`, the EC50 at Keap1/Nrf2 was > 5000 nM.
Take `COc1ccccc1/C=C/C(=O)c1ccc(OCCCN2CCN(C)CC2)cc1`: the Activity in assay [1] was 217%. Further, the EC50 on Keap1/Nrf2 worked out at 3330 nM.
As to `O=C(/C=C/c1ccccc1C(F)(F)F)c1ccc(OCC(=O)N2CCOCC2)cc1`, on Keap1/Nrf2, the EC50 amounted to 1060 nM.
Same read-out and setting: under `COC(=O)/C=C/C(=O)OC` [DIMETHYL FUMARATE] stands 5110 nM.
For `COc1ccc(/C=C/C(=O)c2ccc(OCCCN3CCOCC3)cc2)cc1`, in assay [1], the Activity was determined as 166%. For the same compound, the EC50 at Keap1/Nrf2 was found to be 6970 nM.
Take `CN(C)C(=O)COc1ccc(C(=O)/C=C/c2cccnc2)cc1`: the EC50 on Keap1/Nrf2 was 1460 nM.
For `COc1ccccc1/C=C/C(=O)c1ccc(OCC(=O)N2CCOCC2)cc1`, the EC50 on Keap1/Nrf2 was found to be 1770 nM.
The same measure, in the same setting: under `COc1cccc(/C=C/C(=O)c2ccc(OCCCN3CCOCC3)cc2)c1` stands 2580 nM.
Turning to `COc1ccccc1/C=C/C(=O)c1ccc(OCCCN2CCCC2)cc1`, the Activity in assay [1] was 289%. For the same compound, the EC50 on Keap1/Nrf2 was 990 nM.
Consider `CN(C)C(=O)COc1ccc(C(=O)/C=C/c2ccccn2)cc1`, for which the EC50 at Keap1/Nrf2 came to 1100 nM.
Still for that read-out and setting: under `O=C(/C=C/c1cccc(C(F)(F)F)c1)c1ccc(OCCCN2CCOCC2)cc1` stands 2060 nM; under `O=C(/C=C/c1ccc(C(F)(F)F)cc1)c1ccc(OCCCN2CCOCC2)cc1`, 2430 nM.
On the same count and under the same terms, the figure for `CN(C)C(=O)COc1ccc(C(=O)/C=C/c2ccccc2C(F)(F)F)cc1` is 1120 nM; for `O=C(/C=C/c1ccccc1Cl)c1cccc(OCCCN2CCOCC2)c1` it is 2840 nM.
As to `O=C(/C=C/c1ccccn1)c1ccc(OCCCN2CCOCC2)cc1`, the Activity in assay [1] came out at 112%. The EC50 on Keap1/Nrf2 was > 5000 nM.
In the same order, the values of `O=C(/C=C/c1ccccc1C(F)(F)F)c1ccc(OCCCN2CCOCC2)cc1` are 351% and 1360 nM.
As to `COc1ccccc1/C=C/C(=O)c1ccc(OCC(=O)N2CCN(C)CC2)cc1`, the EC50 on Keap1/Nrf2 worked out at 1910 nM.
On the same count and under the same terms, under `O=C(/C=C/c1ccccn1)c1ccc(OCC(=O)N2CCOCC2)cc1` stands 1230 nM.
Same read-out and setting: under `O=C(/C=C/c1ccccc1Cl)c1ccc(OCCCN2CCCC2)cc1` stands 1390 nM.
